These results are taken from ChEMBL document CHEMBL4145568, “Antiplasmodial Diterpenoids and a Benzotropolone from Petradoria pumila” (J Nat Prod, 2018).

Each structure is given as a SMILES string.

The subject of one experiment is A2780. As to the kind of experiment: Cytotoxicity against human A2780 cells assessed as inhibition of cell growth after 2 days by Alamar blue assay. It is filed as functional, cell-based. The settings on record: A2780, 48 h. In general terms: Resazurin is reduced to fluorescent resorufin, in cell work by metabolically active cells.
In another experiment the test system is Plasmodium falciparum. In words: Antimalarial activity against Plasmodium falciparum Dd2 ring stage parasite assessed as decrease in parasite viability after 72 hrs by SYBR green 1 dye based assay. Type of experiment: functional, organism-based. The method, boiled down:
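Ring-stage cultures at 1% hematocrit and 1% parasitemia grown 72 h at 37 °C under 5% CO2, 5% O2, 90% N2 with increasing drug concentrations. Viability read by SYBR Green I DNA quantitation. IC50 from nonlinear regression, mean of three independent determinations each in duplicate, ± SEM.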

The mark [1] stands for this setting: Plasmodium falciparum, Dd2, 72 h, read-out: IC50.

Broadly, the IC50 is the concentration needed to halve the response being measured. For the molecule `C=C[C@@](C)(OC(C)=O)[C@@H]1C[C@@H]2[C@@]3(C)C(=O)CCC(C)(C)[C@@H]3CC[C@@]2(C)O1`, the half-inhibitory concentration (IC50) with A2780 was > 50 µM; in the experiment with Plasmodium falciparum it was “Not Active”. On to `C=C[C@](C)(O)[C@@H]1C[C@@H]2[C@@]3(C)[C@@H](O)CCC(C)(C)[C@@H]3CC[C@@]2(C)O1`, for which the figures for the IC50 with A2780 and with Plasmodium falciparum (setting [1]) were > 50 µM and > 20 µM, respectively.

Take `C[C@@H]1CC[C@H]2[C@@H](C)C(=O)O[C@@H]3O[C@@]4(C)CC[C@@H]1[C@]32OO4` [ARTEMISININ]: the IC50 in the experiment on Plasmodium falciparum (setting [1]) came to 0.0085 µM. Turning to `C=C[C@@](C)(OC(C)=O)[C@@H]1C[C@@H]2[C@@]3(C)[C@@H](O)CCC(C)(C)[C@@H]3CC[C@@]2(C)O1`, the 50% inhibitory concentration (IC50) was > 50 µM with A2780 and 7.3 µM in the experiment on Plasmodium falciparum (setting [1]). `COc1cc([C@@H]2Oc3c(OC)cc(/C=C/COC(=O)CC(C)C)cc3[C@H]2COC(=O)CC(C)C)ccc1O`: the IC50 with Plasmodium falciparum (setting [1]) is > 20 µM. In the case of `COc1cc([C@@H]2Oc3c(OC)cc(/C=C/COC(C)=O)cc3[C@H]2COC(C)=O)ccc1O`, the IC50 entry in the experiment on Plasmodium falciparum was “Not Active”. As for `COc1cc2c(C)cccc2ccc1=O`, the IC50 in the experiment with A2780 was > 50 µM; with Plasmodium falciparum (setting [1]), > 20 µM. As to `C=C[C@](C)(O)[C@@H]1C[C@@H]2[C@@]3(C)C(=O)CCC(C)(C)[C@@H]3CC[C@@]2(C)O1`, the 50% inhibitory concentration (IC50) is > 50 µM in the experiment with A2780 and > 20 µM with Plasmodium falciparum (setting [1]).
